Results from different studies.
Lines come from different studies, so protocols differ.
Observed: cell growth or viability

SMILES	cell line	method	tested at	time	quantity	value
O=c1c2cc(Cl)ccc2nc(-c2ccccc2)n1N=Cc1ccc(Cl)cc1Cl	LLC-PK1	MTT	–	72 h	IC50	264 µM
CC1(C)C[C@H]2[C@H]1CC[C@]1(C)CCC[C@@]2(n2cc(C(=O)NCCN)nn2)C1	HT-29	CCK-8	10 µM	–	inhibition	53.4%
O=c1c2cc(Cl)ccc2nc(-c2ccccc2)n1N=Cc1cccnc1	LLC-PK1	MTT	–	72 h	IC50	326 µM
CC1(C)C[C@H]2[C@H]1CC[C@]1(C)CCC[C@@]2(n2cc(C(=O)Nc3ccc(Cl)cc3)nn2)C1	HT-29	CCK-8	50 µM	–	inhibition	16.8%
O=c1c2cc(Cl)ccc2nc(-c2ccccc2)n1N=Cc1ccc2c(c1)OCO2	LLC-PK1	MTT	–	72 h	IC50	60.2 µM
Cc1nc(Nc2ncc(C(=O)Nc3c(C)cccc3Cl)s2)cc(N2CC[C@H](O)C2)n1	OCI-Ly7	ATP luminescence	10 µM	72 h	inhibition	57%
C=C(NC(=O)C(=C)NC(=O)c1csc(C2=N[C@@H]3c4csc(n4)[C@H]4NC(=O)c5csc(n5)[C@H]([C@](C)(O)[C@@H](C)O)NC(=O)[C@H]5CSC(=N5)/C(=C/C)NC(=O)[C@H]([C@@H](C)O)NC(=O)c5csc(n5)[C@]3(CC2)NC(=O)[C@H](C)NC(=O)C(=C)NC(=O)[C@H](C)NC(=O)[C@H]([C@@H](C)CC)N[C@@H]2C=Cc3c([C@H](C)O)cc(nc3[C@H]2O)C(=O)O[C@@H]4C)n1)C(N)=O	SQ20B	–	–	–	EC50	0.7 µM
CC1(C)C[C@H]2[C@H]1CC[C@]1(C)CCC[C@@]2(n2cc(C(=O)O)nn2)C1	HT-29	CCK-8	10 µM	–	inhibition	< 50%
CCC(=O)NCc1ccc(-c2cnc(C3CN(C(=O)c4ccc(NC(=O)[C@@H]5CC(C)(C)CN5)s4)C3)s2)c2ccccc12	IMR-90	SRB	–	7 days	GI50	> 10 µM
